Assay results reported in ChEMBL document CHEMBL4145582, “Cytotoxic and Antibacterial Eremophilane Sesquiterpenes from the Marine-Derived Fungus Cochliobolus lunatus SCSIO41401” (J Nat Prod, 2018).
Activity calls are given as the source filed them. No cut-off for these calls is given here.

Tests used:
[1] = test system: ACHN; experiment: Induction of apoptosis in human ACHN cells assessed as necrotic cells at 4 uM after 24 hrs by Annexin V-FITC/propidium iodide staining based flow cytometric method (reference value: 0%); format: functional
Outline: (§1)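 ACHN cells are treated at 1, 2 and 4 μM for 24, 48 and 72 h. Cells are then double-stained with annexin V-FITC and propidium iodide and analysed by flow cytometry. Early apoptotic, late apoptotic, necrotic and viable fractions are quantified.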

[2] = test system: SGC-7901; experiment: Cytotoxicity against human SGC7901 cells after 6 days by MTT assay; format: functional, cell-based; details: SGC-7901, 144 h
Outline: (§2)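 HepG-2 and SGC7901 cells; growth inhibition read by MTT method, with 5-fluorouracil as positive control.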

[3] = test system: ACHN; experiment: Induction of apoptosis in human ACHN cells assessed as early apoptotic cells at 4 uM after 48 hrs by Annexin V-FITC/propidium iodide staining based flow cytometric method (reference value: 0%); format: functional; outline: as §1
[4] = test system: ACHN; experiment: Induction of apoptosis in human ACHN cells assessed as necrotic cells at 2 uM after 72 hrs by Annexin V-FITC/propidium iodide staining based flow cytometric method (reference value: 0%); format: functional; outline: as §1
[5] = test system: ACHN; experiment: Induction of apoptosis in human ACHN cells assessed as viable cells at 2 uM after 48 hrs by Annexin V-FITC/propidium iodide staining based flow cytometric method (reference value: 100%); format: functional; details: read-out: Activity; outline: as §1
[6] = test system: ACHN; experiment: Induction of apoptosis in human ACHN cells assessed as viable cells at 2 uM after 72 hrs by Annexin V-FITC/propidium iodide staining based flow cytometric method (reference value: 100%); format: functional; details: read-out: Activity; outline: as §1
[7] = test system: Erysipelothrix rhusiopathiae; experiment: Antimicrobial activity against Erysipelothrix rhusiopathiae ATCC 19414 after 24 hrs by serial dilution method; format: functional; details: ATCC 19414, 24 h
Outline: (§3)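 Serial broth dilution in 96-well microtiter plates. Compounds and controls are dissolved in DMSO as stock. Bacteria are grown overnight at 37 °C, then diluted to 10^6 cfu/mL. E. coli and S. aureus are grown in Luria–Bertani broth. P. multocida and E. rhusiopathiae are grown in trypticase soy broth with 10% calf serum. Plates are incubated at 37 °C for 24 h and read at 630 nm.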

[8] = test system: HepG2; experiment: Cytotoxicity against human HepG2 cells after 6 days by MTT assay; format: functional, cell-based; details: HepG2, 144 h; outline: as §2
[9] = test system: ACHN; experiment: Induction of apoptosis in human ACHN cells assessed as viable cells at 1 uM after 48 hrs by Annexin V-FITC/propidium iodide staining based flow cytometric method (reference value: 100%); format: functional; details: read-out: Activity; outline: as §1
[10] = test system: ACHN; experiment: Induction of apoptosis in human ACHN cells assessed as viable cells at 4 uM after 72 hrs by Annexin V-FITC/propidium iodide staining based flow cytometric method (reference value: 100%); format: functional; details: read-out: Activity; outline: as §1
[11] = test system: ACHN; experiment: Cytotoxicity against human ACHN cells after 72 hrs by CCK8 assay; format: functional, cell-based
Outline: (§4)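 Renal cancer lines ACHN, 786-O and OS-RC-2; cell viability read by CCK-8 assay, with sorafenib as positive control.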

[12] = test system: ACHN; experiment: Induction of apoptosis in human ACHN cells assessed as early apoptotic cells at 2 uM after 48 hrs by Annexin V-FITC/propidium iodide staining based flow cytometric method (reference value: 0%); format: functional; outline: as §1
[13] = test system: ACHN; experiment: Induction of apoptosis in human ACHN cells assessed as early apoptotic cells at 2 uM after 72 hrs by Annexin V-FITC/propidium iodide staining based flow cytometric method (reference value: 0%); format: functional; outline: as §1
[14] = test system: ACHN; experiment: Induction of apoptosis in human ACHN cells assessed as late apoptotic cells at 2 uM after 72 hrs by Annexin V-FITC/propidium iodide staining based flow cytometric method (reference value: 0%); format: functional; outline: as §1
[15] = test system: ACHN; experiment: Induction of apoptosis in human ACHN cells assessed as viable cells at 2 uM after 24 hrs by Annexin V-FITC/propidium iodide staining based flow cytometric method (reference value: 100%); format: functional; details: read-out: Activity; outline: as §1
[16] = test system: ACHN; experiment: Induction of apoptosis in human ACHN cells assessed as early apoptotic cells at 1 uM after 48 hrs by Annexin V-FITC/propidium iodide staining based flow cytometric method (reference value: 0%); format: functional; outline: as §1
[17] = test system: ACHN; experiment: Induction of apoptosis in human ACHN cells assessed as late apoptotic cells at 1 uM after 24 hrs by Annexin V-FITC/propidium iodide staining based flow cytometric method (reference value: 0%); format: functional; outline: as §1
[18] = test system: ACHN; experiment: Induction of apoptosis in human ACHN cells assessed as necrotic cells at 2 uM after 48 hrs by Annexin V-FITC/propidium iodide staining based flow cytometric method (reference value: 0%); format: functional; outline: as §1
[19] = test system: ACHN; experiment: Cell cycle arrest in human ACHN cells at 1 to 4 uM after 24 to 72 hrs by propidium iodide staining based flow cytometric method; format: functional
[20] = test system: ACHN; experiment: Induction of apoptosis in human ACHN cells assessed as necrotic cells at 1 uM after 72 hrs by Annexin V-FITC/propidium iodide staining based flow cytometric method (reference value: 0%); format: functional; outline: as §1
[21] = test system: OS-RC-2; experiment: Cytotoxicity against human OS-RC2 cells after 72 hrs by CCK8 assay; format: functional, cell-based; details: OS-RC-2, 72 h; outline: as §4
[22] = test system: Escherichia coli; experiment: Antimicrobial activity against Escherichia coli ATCC 25922 after 24 hrs by serial dilution method; format: functional; details: ATCC 25922, 24 h; outline: as §3
[23] = test system: ACHN; experiment: Induction of apoptosis in human ACHN cells assessed as viable cells at 1 uM after 24 hrs by Annexin V-FITC/propidium iodide staining based flow cytometric method (reference value: 100%); format: functional; details: read-out: Activity; outline: as §1
[24] = test system: ACHN; experiment: Induction of apoptosis in human ACHN cells assessed as late apoptotic cells at 2 uM after 48 hrs by Annexin V-FITC/propidium iodide staining based flow cytometric method (reference value: 0%); format: functional; outline: as §1
[25] = test system: ACHN; experiment: Induction of apoptosis in human ACHN cells assessed as viable cells at 4 uM after 48 hrs by Annexin V-FITC/propidium iodide staining based flow cytometric method (reference value: 100%); format: functional; details: read-out: Activity; outline: as §1
[26] = test system: ACHN; experiment: Induction of apoptosis in human ACHN cells assessed as late apoptotic cells at 4 uM after 72 hrs by Annexin V-FITC/propidium iodide staining based flow cytometric method (reference value: 0%); format: functional; outline: as §1
[27] = test system: ACHN; experiment: Induction of apoptosis in human ACHN cells assessed as viable cells at 1 uM after 72 hrs by Annexin V-FITC/propidium iodide staining based flow cytometric method (reference value: 100%); format: functional; details: read-out: Activity; outline: as §1
[28] = test system: ACHN; experiment: Induction of apoptosis in human ACHN cells assessed as necrotic cells at 2 uM after 24 hrs by Annexin V-FITC/propidium iodide staining based flow cytometric method (reference value: 0%); format: functional; outline: as §1
[29] = test system: ACHN; experiment: Induction of apoptosis in human ACHN cells assessed as early apoptotic cells at 4 uM after 24 hrs by Annexin V-FITC/propidium iodide staining based flow cytometric method (reference value: 0%); format: functional; outline: as §1
[30] = test system: ACHN; experiment: Induction of apoptosis in human ACHN cells assessed as late apoptotic cells at 1 uM after 72 hrs by Annexin V-FITC/propidium iodide staining based flow cytometric method (reference value: 0%); format: functional; outline: as §1
[31] = test system: 786-0; experiment: Cytotoxicity against human 786-O cells after 72 hrs by CCK8 assay; format: functional, cell-based; details: 786-0, 72 h; outline: as §4
[32] = test system: ACHN; experiment: Induction of apoptosis in human ACHN cells assessed as late apoptotic cells at 4 uM after 48 hrs by Annexin V-FITC/propidium iodide staining based flow cytometric method (reference value: 0%); format: functional; outline: as §1
[33] = test system: ACHN; experiment: Induction of apoptosis in human ACHN cells assessed as necrotic cells at 4 uM after 48 hrs by Annexin V-FITC/propidium iodide staining based flow cytometric method (reference value: 0%); format: functional; outline: as §1

C=C(/C=N/O)[C@]1(OC)C[C@@]2(C)C(=CC1=O)C=C[C@H](OC(=O)/C=C/C(C)=C/[C@@H](C)CC)[C@@H]2C
Activity [1]: 21.8%
IC50 [2]: 17 µM
Activity [3]: 19.2%
Activity [4]: 9%
viability at 2 µM [5]: 87.1%
viability at 2 µM [6]: 80.5%
MIC [7]: > 100 µg/mL
IC50 [8]: 5.9 µM
viability at 1 µM [9]: 91.4%
viability at 4 µM [10]: 6.9%
IC50 [11]: 3.1 µM
Activity [12]: 2.3%
Activity [13]: 6.8%
Activity [14]: 3.8%
viability at 2 µM [15]: 91.4%
Activity [16]: 1.3%
Activity [17]: 0.7%
Activity [18]: 9.3%
Activity [19]: inactive
Activity [20]: 6.2%
IC50 [21]: > 50 µM
MIC [22]: > 100 µg/mL
viability at 1 µM [23]: 93.2%
Activity [24]: 1.3%
viability at 4 µM [25]: 50%
Activity [26]: 8.5%
viability at 1 µM [27]: 90.8%
Activity [28]: 7.2%
Activity [29]: 1.1%
Activity [30]: 1.1%
IC50 [31]: 27 µM
Activity [32]: 11.3%
Activity [33]: 19.5%
